Reference: ChEMBL document CHEMBL3044702, “Synthesis and insecticidal activities of novel N-sulfenyl-N'-tert-butyl-N,N'-diacylhydrazines. 3. N-(alkyldithio), n-(aminothio), and N,N-dithio derivatives” (2008)
In brackets after ≈: the same amount, converted by molar mass.

Columns and labels:
Assay type in all cases: functional
[1] = system: Mythimna separata; test: Larvicidal activity against fourth-instar larval stage of Mythimna separata (Oriental armyworm) in compound-pretreated corn leaves assessed as mortality at 2.5 mg/kg at 25 +/-1 degC measured after 4 days
Method in brief: (§1)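 Insects were reared in the laboratory and tested at 25 ± 1 °C, with repeats as statistics required. Larvae were scored dead or alive. Mortality was corrected by Abbott's formula and expressed on a 0–100 scale, where 0 is no activity and 100 is total kill.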

[2] = system: Mythimna separata; test: Larvicidal activity against fourth-instar larval stage of Mythimna separata (Oriental armyworm) in compound-pretreated corn leaves assessed as mortality at 10 mg/kg at 25 +/-1 degC measured after 4 days; method in brief: as §1
[3] = system: Mythimna separata; test: Larvicidal activity against fourth-instar larval stage of Mythimna separata (Oriental armyworm) in compound-pretreated corn leaves assessed as mortality at 50 mg/kg at 25 +/-1 degC measured after 4 days; method in brief: as §1
[4] = system: Mythimna separata; test: Larvicidal activity against fourth-instar larval stage of Mythimna separata (Oriental armyworm) in compound-pretreated corn leaves assessed as mortality at 25 mg/kg at 25 +/-1 degC measured after 4 days; method in brief: as §1
[5] = system: Mythimna separata; test: Larvicidal activity against fourth-instar larval stage of Mythimna separata (Oriental armyworm) in compound-pretreated corn leaves assessed as mortality at 20 mg/kg at 25 +/-1 degC measured after 4 days; method in brief: as §1
[6] = system: Mythimna separata; test: Larvicidal activity against fourth-instar larval stage of Mythimna separata (Oriental armyworm) in compound-pretreated corn leaves assessed as mortality at 40 mg/kg at 25 +/-1 degC measured after 4 days; method in brief: as §1
[7] = system: Mythimna separata; test: Larvicidal activity against fourth-instar larval stage of Mythimna separata (Oriental armyworm) in compound-pretreated corn leaves assessed as mortality at 30 mg/kg at 25 +/-1 degC measured after 4 days; method in brief: as §1
[8] = system: Mythimna separata; test: Larvicidal activity against fourth-instar larval stage of Mythimna separata (Oriental armyworm) in compound-pretreated corn leaves assessed as mortality at 100 mg/kg at 25 +/-1 degC measured after 4 days; method in brief: as §1
[9] = system: Mythimna separata; test: Larvicidal activity against fourth-instar larval stage of Mythimna separata (Oriental armyworm) in compound-pretreated corn leaves assessed as mortality at 200 mg/kg at 25 +/-1 degC measured after 4 days; method in brief: as §1
[10] = system: Mythimna separata; test: Larvicidal activity against fourth-instar larval stage of Mythimna separata (Oriental armyworm) in compound-pretreated corn leaves assessed as mortality at 5 mg/kg at 25 +/-1 degC measured after 4 days; method in brief: as §1
[11] = system: Plutella xylostella; test: Toxic ratio of RH-5992 LC50 to compound LC50 for second-instar larval stage of Plutella xylostella (diamondback moth) measured after 6 days by leaf-dip method
Method in brief: (§2)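 Leaf-dip assay on laboratory-reared diamondback moth larvae at 25 ± 1 °C. Fresh cabbage leaf disks 1.8 cm across were dipped in test solution for 15 s. Larvae were scored dead or alive, and mortality was corrected by Abbott's formula. Mortality-regression data were put through Finney probit analysis to give LC50 for the test compounds and the parent reference.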

[12] = system: Plutella xylostella; test: Larvicidal activity against second-instar larval stage of Plutella xylostella (diamondback moth) in cabbage leaves assessed as mortality at 25 +/-1 degC treated for 15 secs before larval infestation measured after 6 days by leaf-dip method; conditions: 144 h; method in brief: as §2

## CCOC(=O)CCN(Cc1ccccc1)SN(Cc1ccc(CC)cc1)N(C(=O)c1cc(C)cc(C)c1)C(C)(C)C
[1]
  mortality at 2.5 mg/kg: 100%

## CC(C)(C)N(NC(=O)c1ccccc1)C(=O)c1ccccc1 [RH-5849]
[2]
  mortality at 10 mg/kg: 0%
[3]
  mortality at 50 mg/kg: 95%
[4]
  mortality at 25 mg/kg: 70%

## CCc1ccc(C(=O)N(SSN(C(=O)c2ccc(CC)cc2)N(C(=O)c2cc(C)cc(C)c2)C(C)(C)C)N(C(=O)c2cc(C)cc(C)c2)C(C)(C)C)cc1
[2]
  mortality at 10 mg/kg: 10%
[3]
  mortality at 50 mg/kg: 100%
[5]
  mortality at 20 mg/kg: 95%
[6]
  mortality at 40 mg/kg: 100%
[7]
  mortality at 30 mg/kg: 100%
[8]
  mortality at 100 mg/kg: 100%
[9]
  mortality at 200 mg/kg: 100%

## Cc1cccc(C(=O)N(NC(=O)c2ccc(Cl)cc2)C(C)(C)C)c1
[2]
  mortality at 10 mg/kg: 0%
[3]
  mortality at 50 mg/kg: 90%
[8]
  mortality at 100 mg/kg: 100%
[9]
  mortality at 200 mg/kg: 100%

## CCCSSN(C(=O)c1ccc(CC)cc1)N(C(=O)c1cc(C)cc(C)c1)C(C)(C)C
[2]
  mortality at 10 mg/kg: 100%
[1]
  mortality at 2.5 mg/kg: 100%
[10]
  mortality at 5 mg/kg: 100%

## CCc1ccc(C(=O)NN(C(=O)c2cc(C)cc(C)c2)C(C)(C)C)cc1 [TEBUFENOZIDE]
[2]
  mortality at 10 mg/kg: 75%
[3]
  mortality at 50 mg/kg: 100%
[11]
  RatioLC50: 1
[5]
  mortality at 20 mg/kg: 100%
[6]
  mortality at 40 mg/kg: 100%
[7]
  mortality at 30 mg/kg: 100%
[1]
  mortality at 2.5 mg/kg: 55%
[10]
  mortality at 5 mg/kg: 95%
[8]
  mortality at 100 mg/kg: 100%
[9]
  mortality at 200 mg/kg: 100%
[12]
  LC50: 56.9 µg/mL (≈ 161 µM)

## Cc1cc(C)cc(C(=O)N(NC(=O)c2ccccc2)C(C)(C)C)c1
[2]
  mortality at 10 mg/kg: 10%
[3]
  mortality at 50 mg/kg: 80%
[8]
  mortality at 100 mg/kg: 100%
[9]
  mortality at 200 mg/kg: 100%

## CCCCSSN(C(=O)c1ccc(Cl)cc1)N(C(=O)c1ccccc1)C(C)(C)C
[2]
  mortality at 10 mg/kg: 90%
[4]
  mortality at 25 mg/kg: 100%
[1]
  mortality at 2.5 mg/kg: 0%
[10]
  mortality at 5 mg/kg: 30%

## Cc1cccc(C(=O)N(N(SSN(C(=O)c2ccc(Cl)cc2)N(C(=O)c2cccc(C)c2)C(C)(C)C)C(=O)c2ccc(Cl)cc2)C(C)(C)C)c1
[2]
  mortality at 10 mg/kg: 0%
[3]
  mortality at 50 mg/kg: 100%
[8]
  mortality at 100 mg/kg: 100%
[9]
  mortality at 200 mg/kg: 100%

## CCCSSN(C(=O)c1cccc(OC)c1C)N(C(=O)c1cc(C)cc(C)c1)C(C)(C)C
[2]
  mortality at 10 mg/kg: 100%
[4]
  mortality at 25 mg/kg: 100%
[1]
  mortality at 2.5 mg/kg: 100%
[10]
  mortality at 5 mg/kg: 100%

## Cc1cc(C)cc(C(=O)N(NC(=O)c2ccc(Cl)cc2)C(C)(C)C)c1
[2]
  mortality at 10 mg/kg: 30%
[3]
  mortality at 50 mg/kg: 100%
[5]
  mortality at 20 mg/kg: 50%
[6]
  mortality at 40 mg/kg: 100%
[8]
  mortality at 100 mg/kg: 100%
[9]
  mortality at 200 mg/kg: 100%

## Cc1cc(C)cc(C(=O)N(NC(=O)c2ccc3c(c2C)OC(C)C3)C(C)(C)C)c1 (stereo not drawn) [FUXIAN]
[1]
  mortality at 2.5 mg/kg: 90%
[10]
  mortality at 5 mg/kg: 100%

## CCCSSN(C(=O)c1ccc(Cl)cc1)N(C(=O)c1ccccc1)C(C)(C)C
[2]
  mortality at 10 mg/kg: 80%
[4]
  mortality at 25 mg/kg: 100%
[1]
  mortality at 2.5 mg/kg: 0%
[10]
  mortality at 5 mg/kg: 20%

## CC(C)(C)N(C(=O)c1ccccc1)N(SSN(C(=O)c1ccc(Cl)cc1)N(C(=O)c1ccccc1)C(C)(C)C)C(=O)c1ccc(Cl)cc1
[2]
  mortality at 10 mg/kg: 10%
[3]
  mortality at 50 mg/kg: 100%
[5]
  mortality at 20 mg/kg: 75%
[6]
  mortality at 40 mg/kg: 100%
[7]
  mortality at 30 mg/kg: 85%
[8]
  mortality at 100 mg/kg: 100%

## CCCSSN(C(=O)c1ccc2c(c1C)OC(C)C2)N(C(=O)c1cc(C)cc(C)c1)C(C)(C)C (stereo not drawn)
[2]
  mortality at 10 mg/kg: 100%
[4]
  mortality at 25 mg/kg: 100%
[1]
  mortality at 2.5 mg/kg: 100%
[10]
  mortality at 5 mg/kg: 100%

## CCCCSSN(C(=O)c1ccccc1)N(C(=O)c1ccccc1)C(C)(C)C
[2]
  mortality at 10 mg/kg: 0%
[3]
  mortality at 50 mg/kg: 100%
[4]
  mortality at 25 mg/kg: 90%

## CC(C)(C)N(C(=O)c1ccccc1)N(SSN(C(=O)c1ccccc1)N(C(=O)c1ccccc1)C(C)(C)C)C(=O)c1ccccc1
[2]
  mortality at 10 mg/kg: 5%
[3]
  mortality at 50 mg/kg: 60%
[8]
  mortality at 100 mg/kg: 85%
[9]
  mortality at 200 mg/kg: 95%

## CCCCSSN(C(=O)c1cccc(OC)c1C)N(C(=O)c1cc(C)cc(C)c1)C(C)(C)C
[2]
  mortality at 10 mg/kg: 100%
[4]
  mortality at 25 mg/kg: 100%
[1]
  mortality at 2.5 mg/kg: 100%
[10]
  mortality at 5 mg/kg: 100%

## Cc1cc(C)cc(C(=O)N(N(SSN(C(=O)c2ccc(Cl)cc2)N(C(=O)c2cc(C)cc(C)c2)C(C)(C)C)C(=O)c2ccc(Cl)cc2)C(C)(C)C)c1
[2]
  mortality at 10 mg/kg: 0%
[3]
  mortality at 50 mg/kg: 60%
[8]
  mortality at 100 mg/kg: 90%
[9]
  mortality at 200 mg/kg: 100%

## Cc1cccc(C(=O)N(N(SSN(C(=O)c2ccccc2)N(C(=O)c2cccc(C)c2)C(C)(C)C)C(=O)c2ccccc2)C(C)(C)C)c1
[2]
  mortality at 10 mg/kg: 0%
[3]
  mortality at 50 mg/kg: 10%
[8]
  mortality at 100 mg/kg: 50%
[9]
  mortality at 200 mg/kg: 100%

## CCCSSN(C(=O)c1ccccc1)N(C(=O)c1ccccc1)C(C)(C)C
[2]
  mortality at 10 mg/kg: 0%
[3]
  mortality at 50 mg/kg: 100%
[4]
  mortality at 25 mg/kg: 90%

## CC(C)(C)N(NC(=O)c1ccc(Cl)cc1)C(=O)c1ccccc1 [HALOFENOZIDE]
[2]
  mortality at 10 mg/kg: 0%
[3]
  mortality at 50 mg/kg: 100%
[5]
  mortality at 20 mg/kg: 85%
[6]
  mortality at 40 mg/kg: 100%
[7]
  mortality at 30 mg/kg: 95%
[1]
  mortality at 2.5 mg/kg: 10%
[10]
  mortality at 5 mg/kg: 70%
[8]
  mortality at 100 mg/kg: 100%
[9]
  mortality at 200 mg/kg: 100%

## Cc1cccc(C(=O)N(NC(=O)c2ccccc2)C(C)(C)C)c1
[2]
  mortality at 10 mg/kg: 0%
[3]
  mortality at 50 mg/kg: 30%
[8]
  mortality at 100 mg/kg: 50%
[9]
  mortality at 200 mg/kg: 100%

## CCCCSSN(C(=O)c1ccc2c(c1C)OC(C)C2)N(C(=O)c1cc(C)cc(C)c1)C(C)(C)C (stereo not drawn)
[2]
  mortality at 10 mg/kg: 100%
[4]
  mortality at 25 mg/kg: 100%
[1]
  mortality at 2.5 mg/kg: 80%
[10]
  mortality at 5 mg/kg: 100%

## Cc1cc(C)cc(C(=O)N(N(SSN(C(=O)c2ccccc2)N(C(=O)c2cc(C)cc(C)c2)C(C)(C)C)C(=O)c2ccccc2)C(C)(C)C)c1
[2]
  mortality at 10 mg/kg: 0%
[3]
  mortality at 50 mg/kg: 10%
[8]
  mortality at 100 mg/kg: 70%
[9]
  mortality at 200 mg/kg: 100%

## CCc1ccc(CN(SNc2ccc(Cl)cc2)N(C(=O)c2cc(C)cc(C)c2)C(C)(C)C)cc1
[2]
  mortality at 10 mg/kg: 90%
[4]
  mortality at 25 mg/kg: 100%
[1]
  mortality at 2.5 mg/kg: 0%
[10]
  mortality at 5 mg/kg: 80%

## CCCCSSN(C(=O)c1ccc(CC)cc1)N(C(=O)c1cc(C)cc(C)c1)C(C)(C)C
[2]
  mortality at 10 mg/kg: 100%
[1]
  mortality at 2.5 mg/kg: 90%
[10]
  mortality at 5 mg/kg: 100%

## CCc1ccc(CN(SNc2ccc(C)cc2)N(C(=O)c2cc(C)cc(C)c2)C(C)(C)C)cc1
[1]
  mortality at 2.5 mg/kg: 100%
